ChEMBL document CHEMBL4431385, “Substituted tetracyclic indole core derivatives of HCV NS5A inhibitor MK-8742” (Bioorg Med Chem Lett, 2016)
Positions count from the first letter of the chain named.

What was measured:
[1] = biological target: T1, Nonstructural protein 5A (Hepatitis C virus) (UniProt Q5L478); experiment: Inhibition of HCV GT4a NS5A assessed as suppression of replicon RNA level by real-time PCR analysis; conditions: Hepatitis C virus subtype 4a
T1 sequence (whole entry): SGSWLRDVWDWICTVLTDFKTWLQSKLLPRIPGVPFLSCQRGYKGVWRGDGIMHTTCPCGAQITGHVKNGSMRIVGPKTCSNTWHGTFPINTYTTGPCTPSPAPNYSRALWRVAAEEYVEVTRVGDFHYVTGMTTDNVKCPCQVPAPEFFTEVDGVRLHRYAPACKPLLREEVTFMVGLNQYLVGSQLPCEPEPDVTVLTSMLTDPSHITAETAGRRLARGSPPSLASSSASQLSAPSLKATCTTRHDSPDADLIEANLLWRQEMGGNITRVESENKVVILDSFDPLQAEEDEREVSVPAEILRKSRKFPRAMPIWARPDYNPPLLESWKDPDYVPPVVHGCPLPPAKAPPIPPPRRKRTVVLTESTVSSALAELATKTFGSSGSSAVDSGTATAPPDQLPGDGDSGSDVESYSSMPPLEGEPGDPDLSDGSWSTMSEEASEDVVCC

[2] = tested on: T2, Nonstructural protein 5A (Hepatitis C virus), Q5L478 [Y93H]; experiment: Inhibition of HCV GT1a NS5A Y93H mutant assessed as suppression of replicon RNA level by real-time PCR analysis; conditions: Hepatitis C virus subtype 1a
T2 sequence (whole entry): T1 sequence (whole entry) with Y93H

[3] = biological target: T1, Nonstructural protein 5A (Hepatitis C virus); experiment: Inhibition of HCV GT2b NS5A assessed as suppression of replicon RNA level by real-time PCR analysis; conditions: Hepatitis C virus subtype 2b
Procedure, shortened: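 GT2b replicon, which carries the naturally occurring NS5A 31M resistance-associated variant; potency given as EC90 in nM.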

[4] = biological target: T1, Nonstructural protein 5A (Hepatitis C virus); experiment: Inhibition of HCV GT3a NS5A assessed as suppression of replicon RNA level by real-time PCR analysis; conditions: Hepatitis C virus subtype 3a
[5] = tested on: Hepatitis C virus subtype 1a; experiment: Selectivity ratio of EC90 for HCV GT1a NS5A Y93H mutant to EC90 for HCV GT1a NS5A
[6] = tested on: Nonstructural protein 5A (Hepatitis C virus), Q5L478 [UNDEFINED MUTATION]; experiment: Inhibition of HCV GT1a NS5A L31V mutant assessed as suppression of replicon RNA level by real-time PCR analysis; conditions: Hepatitis C virus subtype 1a
[7] = biological target: T1, Nonstructural protein 5A (Hepatitis C virus); experiment: Inhibition of HCV GT2a NS5A assessed as suppression of replicon RNA level by real-time PCR analysis; conditions: Hepatitis C virus subtype 2a
[8] = biological target: T1, Nonstructural protein 5A (Hepatitis C virus); experiment: Inhibition of HCV GT1a NS5A assessed as suppression of replicon RNA level by real-time PCR analysis; conditions: Hepatitis C virus subtype 1a
[9] = biological target: T1, Nonstructural protein 5A (Hepatitis C virus); experiment: Inhibition of HCV GT1b NS5A assessed as suppression of replicon RNA level by real-time PCR analysis; conditions: Hepatitis C virus subtype 1b
[10] = Half life in Sprague-Dawley rat at 5 mg/kg, po or 2 mg/kg, iv; type: ADME, organism-based; conditions: in vivo
Procedure, shortened: (§1)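 Male Sprague–Dawley rats got IV dosing at 2 mg/kg in 60% PEG200 and PO dosing at 5 mpk in either 0.5% MC or 10% TWEEN, depending on compound. The readouts are PO AUC (µM h), PO Cmax (µM), T1/2 (h), Cl (ml/min/kg) and F (%).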

[11] = AUC in Sprague-Dawley rat at 5 mg/kg, po; type: ADME, organism-based; conditions: in vivo; procedure, shortened: as §1
[12] = Cmax in Sprague-Dawley rat at 5 mg/kg, po; type: ADME, organism-based; design: dose 5 mg/kg, route oral; conditions: in vivo; procedure, shortened: as §1
[13] = Oral bioavailability in Sprague-Dawley rat at 5 mg/kg; type: ADME, organism-based; conditions: in vivo; procedure, shortened: as §1
[14] = Clearance in Sprague-Dawley rat at 5 mg/kg, po or 2 mg/kg, iv; type: ADME, organism-based; conditions: in vivo; procedure, shortened: as §1
[15] = Selectivity ratio of EC90 for HCV GT2b NS5A to EC90 for HCV GT1a NS5A
[16] = tested on: Hepatitis C virus subtype 1a; experiment: Selectivity ratio of EC90 for HCV GT1a NS5A L31V mutant to EC90 for HCV GT1a NS5A
[17] = Clearance in Sprague-Dawley rat at 10 mg/kg, po or 2 mg/kg, iv; type: ADME, organism-based; conditions: in vivo
Procedure, shortened: (§2)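 Male Sprague–Dawley rats got an IV dose of 2 mg/kg in 60% PEG200 and a PO dose of 10 mpk in 10% TWEEN. Reported values are PO AUC (µM h), PO Cmax (µM), T1/2 (h), clearance (ml/min/kg) and oral bioavailability F (%).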

[18] = Half life in Sprague-Dawley rat at 10 mg/kg, po or 2 mg/kg, iv; type: ADME, organism-based; conditions: in vivo; procedure, shortened: as §2
[19] = AUC in Sprague-Dawley rat at 10 mg/kg, po; type: ADME, organism-based; conditions: in vivo; procedure, shortened: as §2
[20] = Cmax in Sprague-Dawley rat at 10 mg/kg, po; type: ADME, organism-based; design: dose 10 mg/kg, route oral; conditions: in vivo; procedure, shortened: as §2
[21] = Oral bioavailability in Sprague-Dawley rat at 10 mg/kg; type: ADME, organism-based; conditions: in vivo; procedure, shortened: as §2

COC(=O)N[C@H](C(=O)N1C[C@H](F)C[C@H]1c1ncc(-c2cc(F)c3c(c2)OC(c2ccccc2)n2c-3cc3cc(-c4cnc([C@@H]5C[C@@H](F)CN5C(=O)[C@@H](NC(=O)OC)C(C)C)[nH]4)ccc32)[nH]1)C(C)C (mixture of isomers)
EC90 [1]: 0.1 nM
EC90 [2]: 0.08 nM
EC90 [3]: 72 nM
EC90 [4]: 0.8 nM
Selectivity ratio [5]: 16
EC90 [6]: 9 nM
EC90 [7]: 0.2 nM
EC90 [8]: 0.005 nM
EC90 [9]: 0.003 nM

COC(=O)N[C@H](C(=O)N1CCC[C@H]1c1ncc(-c2cc(F)c3c(c2)O[C@@H](c2ccccc2)n2c-3cc3cc(-c4cnc([C@@H]5CCCN5C(=O)[C@@H](NC(=O)OC)C(C)C)[nH]4)ccc32)[nH]1)C(C)C
half-life [10]: 3.6 h
EC90 [1]: 0.04 nM
EC90 [2]: 34 nM
EC90 [3]: 18 nM
AUC ([11]; Sprague-Dawley, read-out: AUC): 2.8 µM·h
EC90 [4]: 0.4 nM
EC90 [6]: 0.4 nM
Cmax [12]: 330 nM
EC90 [7]: 0.15 nM
bioavailability [13]: 33%
clearance [14]: 11 mL/min/kg
EC90 [8]: 0.005 nM
EC90 [9]: 0.003 nM

COC(=O)N[C@H](C(=O)N1CCC[C@H]1c1ncc(-c2cc(F)c3c(c2)OC(c2cc(Cl)cc(OC)c2)n2c-3cc3cc(-c4cnc([C@@H]5CCCN5C(=O)[C@@H](NC(=O)OC)C(C)C)[nH]4)ccc32)[nH]1)C(C)C (stereo partly drawn)
Selectivity ratio [15]: 70
EC90 [2]: 3 nM
EC90 [3]: 0.7 nM
Selectivity ratio [16]: 10
EC90 [4]: 0.1 nM
Selectivity ratio [5]: 300
EC90 [6]: 0.1 nM
clearance [17]: 8 mL/min/kg
half-life [18]: 5.2 h
AUC [19]: 0.75 µM·h
Cmax [20]: 100 nM
EC90 [8]: 0.01 nM
bioavailability [21]: 3%

COC(=O)N[C@H](C(=O)N1CCC[C@H]1c1ncc(-c2ccc3c(c2)OC(c2cccc(OC)c2)n2c-3cc3cc(-c4cnc([C@@H]5CCCN5C(=O)[C@@H](NC(=O)OC)C(C)C)[nH]4)ccc32)[nH]1)C(C)C (stereo partly drawn)
half-life [10]: 4.3 h
EC90 [2]: 8 nM
EC90 [3]: 2 nM
AUC [11]: 0.51 µM·h
EC90 [4]: 0.1 nM
EC90 [6]: 0.2 nM
Cmax [12]: 100 nM
EC90 [8]: 0.005 nM

COC(=O)N[C@H](C(=O)N1CCC[C@H]1c1ncc(-c2cc(F)c3c(c2)OC(c2cccc(OC)c2)n2c-3cc3cc(-c4cnc([C@@H]5CCCN5C(=O)[C@@H](NC(=O)OC)C(C)C)[nH]4)ccc32)[nH]1)C(C)C (stereo partly drawn)
EC90 [2]: 6 nM
EC90 [3]: 6 nM
EC90 [4]: 0.07 nM
EC90 [6]: 0.2 nM
clearance [17]: 10 mL/min/kg
half-life [18]: 5.9 h
AUC [19]: 2.1 µM·h
Cmax [20]: 240 nM
EC90 [8]: 0.01 nM
bioavailability [21]: 12%
